Compound activity from PubChem BioAssay.
Rows were chosen to be rich in hits. Some 3% of all compounds tested hit in one or more screens of this group.
UBC13 inh = UBC13 polyubiquitin chain formation inhibitors, primary screen, biochemical, TR-FRET, uHTS. Ubiquitin-conjugating enzyme E2 N (Homo sapiens), P61088. inhibition, % at 20 µM. hit rate 0.47% among 330,000. AID 485273, 2010; in the data active means inhibition above about 45%, passing the limit was not always enough
Target sequence (P61088 whole entry, looked up): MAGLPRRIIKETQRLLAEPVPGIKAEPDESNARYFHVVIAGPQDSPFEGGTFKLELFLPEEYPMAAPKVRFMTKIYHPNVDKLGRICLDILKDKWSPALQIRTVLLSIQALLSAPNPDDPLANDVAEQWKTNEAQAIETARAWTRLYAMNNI
SENP8 block-1 = SENP8 protease inhibitors, primary screen, biochemical, luminescence. Sentrin-specific protease 8 (Homo sapiens), Q96LD8. purified SENP8, Z-RLRGG-aminoluciferin cleavage. inhibition, % at 10 µM. hit rate 1.2% among 330,000; in the data active means inhibition above about 50%
Target sequence (Q96LD8 whole entry, looked up): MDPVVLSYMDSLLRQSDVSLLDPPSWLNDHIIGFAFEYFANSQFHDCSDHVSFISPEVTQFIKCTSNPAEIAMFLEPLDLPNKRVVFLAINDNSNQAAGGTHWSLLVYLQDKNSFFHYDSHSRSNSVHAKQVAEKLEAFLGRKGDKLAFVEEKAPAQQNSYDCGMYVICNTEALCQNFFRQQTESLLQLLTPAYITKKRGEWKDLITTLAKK
SENP8 block-2 = human SENP8 protease inhibitors, primary screen, biochemical, fluorescence, Nedd8 protein substrate, uHTS. recombinant SENP8. inhibition, % at 20 µM. hit rate 0.64% among 360,000. AID 602440, 2012; in the data active means inhibition mostly above about 40%, no sharp cut-off; inactive means mostly below about 27%
SENP7 inh = SENP7 protease inhibitors, primary screen, biochemical, luminescence, uHTS; recombinant SENP7, Z-RLRGG-aminoluciferin luminescence, 40 min; inhibition, % at 5 µM; Sentrin-specific protease 7 (Homo sapiens), Q9BQF6; AID 434973, 2010; hit rate 1.5% among 330,000;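 active means inhibition above about 50% at the single test dose, limit read from the data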
Apaf-1 inh = inhibitors of human Apaf-1 apoptosome, primary screen, biochemical, DEVD-Rh110 fluorescence, uHTS | Apoptotic protease-activating factor 1 (Homo sapiens), O14727 | reconstituted apoptosome caspase-3 activity | inhibition, % at 20 µM | hit rate 0.71% among 330,000 | AID 489030, 2010; active means inhibition of at least 40% at 20 µM
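Assay system: Apoptosome proteins | Medium: pH 7.5 Hepes buffer with CHAPS, BSA, DTT | Also added: Cytochrome c and DEVD-Rh110 substrate | Times: 30 min plus 50 min, RT | Detection: Rhodamine 110 fluorescence at Ex 480/Em 540 nm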
SENP6 block = SENP6 protease inhibitors, primary screen, biochemical, luminescence, uHTS; AID 2599, 2010; inhibition, % at 10 µM; Recombinant SENP6 catalytic domain, aminoluciferin luminescence; hit rate 1.8% among 330,000;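 active means inhibition above about 50% at the single tested dose, limit read from the data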
SENP8 confirm = SENP8 protease inhibitors, retest, confirmation, biochemical, luminescence, single concentration; inhibition, % at 12.5 µM; hit rate 40% among 6,200; Recombinant SENP8, Z-RLRGG-aminoluciferin luminescence, 60 min; shares compounds with SENP7 inh;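 active means mean inhibition across replicates above about 50%, limit read from the data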
SENP6 confirm = SENP6 protease inhibitors, confirmation, biochemical, luminescence, single concentration; inhibition, % at 12.5 µM; recombinant SENP6, Z-RLRGG-aminoluciferin luminescence; AID 488915, 2010; hit rate 58% among 6,200; shares compounds with SENP7 inh
SENP7 conf = SENP7 protease inhibitors, retest, confirmation, biochemical, luminescence, single concentration; shares compounds with SENP7 inh; recombinant SENP7, Z-RLRGG-aminoluciferin luminescence, 40 min; hit rate 69% among 6,200; AID 488917, 2010; inhibition, % at 12.5 µM
Casp3 select = caspase-3 protease inhibitors, confirmation, selectivity assay for SENP inhibitor project, biochemical, single concentration; inhibition, % at 12.5 µM; hit rate 60% among 6,200; purified caspase-3, Z-DEVD-aminoluciferin luminescence, 60 min; shares compounds with SENP7 inh; AID 488918, 2010;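 active means mean inhibition above about 50%, limit read from the data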
Target sequence (P42574 28-227 limits assumed): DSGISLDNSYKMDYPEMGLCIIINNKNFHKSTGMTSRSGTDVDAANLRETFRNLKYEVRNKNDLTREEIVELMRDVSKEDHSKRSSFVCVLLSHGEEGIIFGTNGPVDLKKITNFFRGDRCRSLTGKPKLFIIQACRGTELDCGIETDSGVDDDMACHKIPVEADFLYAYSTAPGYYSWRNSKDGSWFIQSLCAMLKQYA
SENP luc ctr = luminescence interference (SENP counter-screen); shares compounds with SENP7 inh; Pre-incubated SENP8/Z-RLRGG-aminoluciferin, luciferase luminescence interference; inhibition, % at 12.5 µM; hit rate 39% among 6,200; AID 488919;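 active means mean inhibition above about 50% when retested at one dose, limit read from the data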
Each line names hits and unclear results; the compound was inactive in the other large screens (follow-up assays come after a bar, where shown).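 How the source made its calls, unless noted: active means mean inhibition above about 50% in the one-dose retest (limit read from the data); inactive means the rest.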

O=C(C[C@@H]1C=C[C@@H](NC(=O)c2cccnc2)[C@@H](CO)O1)NCc1ccncn1	none (no result: UBC13 inh, SENP8 block-1, SENP7 inh, Apaf-1 inh, SENP6 block)
CC(=O)Nc1ccc2nsnc2c1	none
O=C(OC1CC2CC1[C@H]1CCCCN1C2=O)N1CCCCC1 (stereo not given in full)	none (no result: UBC13 inh, SENP8 block-1, SENP7 inh, Apaf-1 inh, SENP6 block)
CC1CCC(NC(=O)C2CCC(CNS(=O)(=O)c3ccc4c(c3)C(C)(C)C(=O)N4C)CC2)CC1 (stereo not given)	none (no result: UBC13 inh, SENP8 block-1, SENP7 inh, Apaf-1 inh, SENP6 block)
COc1cc(C(CCN2CCCC2)c2c(OC)cc(OC)c3ccc(=O)oc23)cc(OC)c1OC (stereo not given)	none
O=C(Nc1nc2ccccc2[nH]1)c1ccccc1	SENP8 block-1 90, SENP7 inh 93, SENP6 block 96 | SENP8 confirm 82 | SENP6 confirm 91 | SENP7 conf 100 | Casp3 select 96 | SENP luc ctr inactive
CCOC(=O)c1cc2c(s1)-c1ccccc1CC2	none
Cn1c(=N)n(CC(=O)c2ccc(Br)cc2)c2ccccc21	none
O=C(NNC(=S)Nc1ccccc1Cl)c1ccccc1Br	SENP8 block-1 73, SENP7 inh 67, SENP6 block 73 | SENP8 confirm inactive | SENP6 confirm inactive | SENP7 conf inactive | Casp3 select inactive | SENP luc ctr inactive
COC(=O)c1cccc(Nc2nc(-c3cccnc3)nc3ccccc23)c1	none
Cc1nc(NC(=O)CCc2ccccc2)sc1C	none
CCOC(=O)c1sc(NC(=O)c2ccc(S(=O)(=O)N(C)C)cc2)cc1C	none
Cc1ccccc1NC(=O)c1cnc2ccccn2c1=O	SENP7 inh 74, SENP6 block 58 | SENP8 confirm 55 | SENP6 confirm 61 | SENP7 conf 52 | Casp3 select 75 | SENP luc ctr inactive
Nc1c2c(nc3sc4c(c13)CCCCC4)CCCCC2	SENP8 block-1 57, SENP7 inh 74, SENP6 block 73 | SENP8 confirm inactive | SENP6 confirm inactive | SENP7 conf inactive | Casp3 select inactive | SENP luc ctr inactive
O=C(Nc1ccc2c(c1)CCCN2C(=O)c1ccccc1)c1ccccc1	SENP8 block-1 78, SENP7 inh 83, SENP6 block 84 | SENP8 confirm inactive | SENP6 confirm 85 | SENP7 conf 97 | Casp3 select 85 | SENP luc ctr 67
Cc1cc(C(=O)Nc2nc3c(s2)CCCC3)cs1	SENP8 block-1 67, SENP7 inh 86, SENP6 block 84 | SENP8 confirm inactive | SENP6 confirm 75 | SENP7 conf 98 | Casp3 select 84 | SENP luc ctr inactive
Cc1nc(NC(=S)NC(=O)c2ccccc2)sc1C	none
CCN(C(=O)COC(=O)c1cccnc1Nc1cccc(C(F)(F)F)c1)C1CCS(=O)(=O)C1 (stereo not given)	SENP7 inh 72, SENP6 block 63 | SENP8 confirm 66 | SENP6 confirm 64 | SENP7 conf 86 | Casp3 select inactive | SENP luc ctr 64
COc1ccc(NC(=O)c2nc3ccccc3s2)cc1	SENP8 block-1 95, SENP7 inh 97, SENP6 block 95 | SENP8 confirm inactive | SENP6 confirm 98 | SENP7 conf 102 | Casp3 select 94 | SENP luc ctr 75
COc1ccccc1N(C(=O)c1snc(C(N)=O)c1N)C(C(=O)NC1CCCC1)c1ccco1 (stereo not given)	none
Fc1ccc(NC(=S)N2CCc3ccccc32)cc1	none
Cc1csc(C(C#N)C(=O)c2cc3ccccc3o2)n1 (stereo not given)	SENP8 block-1 54, SENP6 block 59 | SENP8 confirm inactive | SENP6 confirm 73 | SENP7 conf 86 | Casp3 select 79 | SENP luc ctr inactive
COc1ccc(C2OC(CCc3ccccc3)CC3=C2C(=O)OC(C)(C)O3)cc1 (stereo not given)	none (no result: UBC13 inh, SENP8 block-1, SENP7 inh, Apaf-1 inh, SENP6 block)
CCNC(=O)C1(C)CCN(C(=O)c2ccc(OC(F)F)cc2)C1 (stereo not given)	none (no result: UBC13 inh, SENP8 block-1, SENP7 inh, Apaf-1 inh, SENP6 block)
C[C@H]1CN([C@@H](C)CO)C(=O)CCCn2nncc2CO[C@@H]1CN(C)Cc1ccncc1	none (no result: UBC13 inh, SENP8 block-1, SENP7 inh, Apaf-1 inh, SENP6 block)
CC(C)CN1C(=O)c2ccc(C(=O)Nc3ccccc3C(=O)O)cc2C1=O	SENP8 block-1 82, SENP6 block 87 | SENP8 confirm 88 | SENP6 confirm 88 | SENP7 conf 98 | Casp3 select 88 | SENP luc ctr 89
CCC[C@H](CN[C@@H](CNC)[C@H](C)O)NCCc1ccc(OC)cc1	none
Clc1ncccc1-c1nnn(-c2ccccc2)n1	SENP8 block-1 86, SENP7 inh 89, SENP6 block 91 | SENP8 confirm 88 | SENP6 confirm 90 | SENP7 conf 99 | Casp3 select 92 | SENP luc ctr 88
CCCCNC(=O)c1sc(=S)n2c1[nH]c(=O)c1ccccc12	SENP6 block 85 | SENP8 confirm inactive | SENP6 confirm inactive | SENP7 conf inactive | Casp3 select inactive | SENP luc ctr inactive
C=CCOc1c(Br)cc(/C=N/Nc2ccc(C(=O)O)cc2)cc1OCC	SENP8 block-1 77, SENP7 inh 55, SENP6 block 85 | SENP8 confirm 88 | SENP6 confirm 87 | SENP7 conf 94 | Casp3 select inactive | SENP luc ctr 56
O=C(O)c1ccc(/C=N\Nc2ccccn2)cc1	SENP8 block-1 89, SENP7 inh 95, SENP6 block 92 | SENP8 confirm 95 | SENP6 confirm 96 | SENP7 conf 102 | Casp3 select 98 | SENP luc ctr 89
COc1ccc(/C=C/C(=O)c2ccccc2O)cc1	SENP8 block-1 64.1, SENP7 inh 67.1, SENP6 block 81.1 | SENP8 confirm 88.2 | SENP6 confirm 84.2 | SENP7 conf 83.7 | Casp3 select inactive | SENP luc ctr inactive
Oc1cccc(/C=C/c2ccc3cccc(O)c3n2)c1	SENP8 block-1 94, SENP7 inh 96, SENP6 block 94 | SENP8 confirm 97 | SENP6 confirm 98 | SENP7 conf 102 | Casp3 select 92 | SENP luc ctr 97
